pIC50: −log10 of the molar value. In brackets after ≈: the same amount, converted by molar mass.
What was measured:
Vero = test: Cytotoxicity against African green monkey Vero cells after 72 hrs by MTS-PMS assay; type: cell-based; settings: Chlorocebus sabaeus
[1] = Protein binding in human plasma; type: ADME, cell-free; settings: read-out: PPB
Cytochrome P450 3A4 = Cytochrome P450 3A4 (Homo sapiens, UniProt P08684); test: Inhibition of CYP3A4 (unknown origin); type: ADME
[2] = Ratio of AUC in mouse to MIC90 of replicating Mycobacterium tuberculosis H37Rv after 4 days by Alamar blue assay
Procedure, shortened: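 Mouse plasma exposure (AUC_inf, µg*h/mL) divided by the MIC90 against replicating H37Rv from the aerobic MABA assay.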

[3] = test system: Mycobacterium tuberculosis; test: Antitubercular activity against replicating Mycobacterium tuberculosis H37Rv after 4 days by Alamar blue assay; type: functional; settings: 96 h
Procedure, shortened: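 MIC90 against M. tuberculosis H37Rv under aerobic, replicating conditions (MABA). Tested at the Institute for Tuberculosis Research, University of Illinois at Chicago.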

[4] = test system: Mycobacterium tuberculosis; test: Antitubercular activity against non-replicating Mycobacterium tuberculosis H37Rv after 10 days by LORA; type: functional; settings: 240 h
Procedure, shortened: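 MIC90 against M. tuberculosis H37Rv under non-replicating conditions (LORA). Tested at the Institute for Tuberculosis Research, University of Illinois at Chicago.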

Chain of Cytochrome P450 3A4 (P08684 whole entry): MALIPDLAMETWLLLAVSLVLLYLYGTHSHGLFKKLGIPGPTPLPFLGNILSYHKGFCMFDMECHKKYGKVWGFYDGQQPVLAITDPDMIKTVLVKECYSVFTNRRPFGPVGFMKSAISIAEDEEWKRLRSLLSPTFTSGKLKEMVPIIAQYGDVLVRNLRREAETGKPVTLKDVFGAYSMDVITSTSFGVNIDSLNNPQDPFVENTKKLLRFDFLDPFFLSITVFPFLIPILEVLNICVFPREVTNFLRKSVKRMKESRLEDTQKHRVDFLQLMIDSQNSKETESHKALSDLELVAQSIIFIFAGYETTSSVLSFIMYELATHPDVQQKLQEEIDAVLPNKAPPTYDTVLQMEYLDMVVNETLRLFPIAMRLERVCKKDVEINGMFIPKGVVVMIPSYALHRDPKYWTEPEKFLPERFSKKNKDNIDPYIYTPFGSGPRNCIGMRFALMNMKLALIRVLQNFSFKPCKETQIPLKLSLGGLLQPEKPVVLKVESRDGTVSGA

Structure (SMILES): COc1cc(C(O)(CCN(C)C)C(c2cc3cc(Br)ccc3nc2OC)c2ccnc(OC)c2OC)c(OC)nc1OC (racemic)
- IC50 (Vero): > 10 µg/mL
- fraction unbound [1]: < 0.001

Structure (SMILES): COc1cnc(OC)c(C(O)(CCN(C)C)C(c2cc3cc(Br)ccc3nc2OC)c2cccc(OC)c2F)c1 (racemic)
- IC50 (Vero): > 10 µg/mL
- fraction unbound [1]: < 0.001

Structure (SMILES): COc1nc2ccc(Br)cc2cc1C(c1cccc2c1OCO2)C(O)(CCN(C)C)c1cccnc1C (racemic)
- IC50 (Vero): > 10 µg/mL
- pIC50 (Cytochrome P450 3A4): < 5.00
- fraction unbound [1]: < 0.001

Structure (SMILES): COc1nc2ccc(Br)cc2cc1C(c1cccc2c1OCO2)C(O)(CCN(C)C)c1cccnc1OC (racemic)
- IC50 (Vero): > 10 µg/mL
- Ratio [2]: 5.73
- pIC50 (Cytochrome P450 3A4): < 5.00
- fraction unbound [1]: < 0.001

Structure (SMILES): COc1cccc(C(c2cc3cc(Br)ccc3nc2OC)C(O)(CCN(C)C)c2cnc(C)cc2C)c1OC (racemic)
- Ratio [2]: 104
- fraction unbound [1]: < 0.001

Structure (SMILES): COc1cc(C(O)(CCN(C)C)C(c2cc3cc(Br)ccc3nc2OC)c2ccnc(OC)c2OC)cnc1OC (racemic)
- IC50 (Vero): > 10 µg/mL
- Ratio [2]: 71.3
- fraction unbound [1]: < 0.001

Structure (SMILES): COc1cc(C(O)(CCN(C)C)C(c2cc3cc(Br)ccc3nc2OC)c2cccc(OC)c2F)c(OC)cn1 (racemic)
- IC50 (Vero): > 10 µg/mL
- fraction unbound [1]: < 0.001

Structure (SMILES): COc1cccc(C(c2cc3cc(C#N)ccc3nc2OC)C(O)(CCN(C)C)c2cc(C)nc(C)c2)c1F (racemic)
- IC50 (Vero): > 10 µg/mL
- pIC50 (Cytochrome P450 3A4): < 5.00
- fraction unbound [1]: < 0.001

Structure (SMILES): CCc1cc(C(O)(CCN(C)C)C(c2cc3cc(Br)ccc3nc2OC)c2cccc(OC)c2F)cc(CC)n1 (racemic)
- IC50 (Vero): > 10 µg/mL
- fraction unbound [1]: < 0.001

Structure (SMILES): COc1cccc(C(c2cc3cc(Br)ccc3nc2OC)C(O)(CCN(C)C)c2cc(C)cnc2C)c1OC (racemic)
- IC50 (Vero): > 10 µg/mL
- Ratio [2]: 19.9
- fraction unbound [1]: < 0.001

Structure (SMILES): CCOc1cc(C(O)(CCN(C)C)C(c2cc3cc(Br)ccc3nc2OC)c2ccnc(OC)c2OC)cc(OC(C)C)n1 (racemic)
- IC50 (Vero): > 10 µg/mL
- fraction unbound [1]: < 0.001

Structure (SMILES): COc1nc2ccc(Br)cc2cc1C(c1cccc(C)c1)C(O)(CCN(C)C)c1cccnc1OC (racemic)
- IC50 (Vero): > 10 µg/mL
- Ratio [2]: 19.3
- pIC50 (Cytochrome P450 3A4): < 5.00
- fraction unbound [1]: < 0.001

Structure (SMILES): COc1nc2ccc(C#N)cc2cc1C(c1cccc(F)c1)C(O)(CCN(C)C)c1cncc(C)c1 (racemic)
- IC50 (Vero): > 10 µg/mL
- fraction unbound [1]: < 0.001

Structure (SMILES): CCOc1cc(C(O)(CCN(C)C)C(c2cc(OC)nc(OC)c2)c2cc3cc(Br)ccc3nc2OC)cc(OC(C)C)n1 (racemic)
- IC50 (Vero): > 10 µg/mL
- Ratio [2]: 1650
- fraction unbound [1]: < 0.001

Structure (SMILES): COc1cccc(C(c2cc3cc(Br)ccc3nc2OC)C(O)(CCN(C)C)c2cc(C)nc(C)c2)c1OC (racemic)
- MIC90 [3]: 0.04 µg/mL (≈ 0.0673 µM)
- MIC90 [4]: 0.07 µg/mL (≈ 0.118 µM)

Structure (SMILES): COc1cccc(C(c2cc3cc(Br)ccc3nc2OC)C(O)(CCN(C)C)c2ccc(C)nc2)c1F (racemic)
- IC50 (Vero): > 10 µg/mL
- pIC50 (Cytochrome P450 3A4): < 5.00
- fraction unbound [1]: < 0.001

Structure (SMILES): COc1cccc(C(O)(CCN(C)C)C(c2cc3cc(Br)ccc3nc2OC)c2cccc3c2OCO3)n1 (racemic)
- IC50 (Vero): > 10 µg/mL
- Ratio [2]: 10.4
- fraction unbound [1]: < 0.001

Structure (SMILES): COc1cccc(C(c2cc3cc(C#N)ccc3nc2OC)C(O)(CCN(C)C)c2cc(C)nc(C)c2)c1OC (racemic)
- IC50 (Vero): > 10 µg/mL
- Ratio [2]: 6.17
- fraction unbound [1]: < 0.001

Structure (SMILES): COc1nc2ccc(Br)cc2cc1C(c1cccc(C)c1)C(O)(CCN(C)C)c1cccnc1C (racemic)
- IC50 (Vero): > 10 µg/mL
- pIC50 (Cytochrome P450 3A4): < 5.00
- fraction unbound [1]: < 0.001

Structure (SMILES): COc1nc2ccc(C#N)cc2cc1C(c1cccc(C)c1)C(O)(CCN(C)C)c1cccnc1OC (racemic)
- IC50 (Vero): > 10 µg/mL
- Ratio [2]: 2.25
- pIC50 (Cytochrome P450 3A4): < 5.00
- fraction unbound [1]: < 0.001

Structure (SMILES): COc1cccc(C(c2cc3cc(Br)ccc3nc2OC)C(O)(CCN(C)C)c2cccc(C)n2)c1F (racemic)
- IC50 (Vero): > 10 µg/mL
- fraction unbound [1]: < 0.001

Structure (SMILES): CCc1cc(C(O)(CCN(C)C)C(c2cc3cc(C#N)ccc3nc2OC)c2cccc(OC)c2F)cc(CC)n1 (racemic)
- IC50 (Vero): > 10 µg/mL
- fraction unbound [1]: < 0.001

Structure (SMILES): COc1nc2ccc(Br)cc2cc1[C@@H](c1ccccc1)[C@@](O)(CCN(C)C)c1cccc2ccccc12 [BEDAQUILINE]
- IC50 (Vero): > 10 µg/mL
- fraction unbound [1]: < 0.001

— ChEMBL document CHEMBL4480421 (Bioorg Med Chem, 2019)
